# Compounds with a hit are over-represented: about 1.8% of the library has one in this group of screens.
# NPY-Y2 PAM-ag: potentiates or activates human NPY-Y2 receptor; P49146; cells expressing NPY-Y2, potentiator/agonist read-out; activation, % at 3.6 µM; hit rate 0.45% among 220,000; AID 1359; in the data active = activation above about 27%;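 also: cells stimulated with NPY near EC25 plus isoproterenol at EC100; 0% = vehicle plus submaximal agonist and 100% = vehicle plus saturating agonist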
# NPY1 pot ag: potentiators or agonists of human neuropeptide Y receptor Y1; NPY-Y1 expressing cells, potentiator/agonist activation; activation, % at 3.6 µM; hit rate 0.37% among 220,000; AID 1304; in the data active = activation above about 33%, passing the limit was not always enough;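 also: cells stimulated with NPY at EC10 then isoproterenol at EC100; 0% = low agonist plus stimulus and 100% = saturating agonist plus stimulus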
# Target sequence (P25929 whole entry, looked up): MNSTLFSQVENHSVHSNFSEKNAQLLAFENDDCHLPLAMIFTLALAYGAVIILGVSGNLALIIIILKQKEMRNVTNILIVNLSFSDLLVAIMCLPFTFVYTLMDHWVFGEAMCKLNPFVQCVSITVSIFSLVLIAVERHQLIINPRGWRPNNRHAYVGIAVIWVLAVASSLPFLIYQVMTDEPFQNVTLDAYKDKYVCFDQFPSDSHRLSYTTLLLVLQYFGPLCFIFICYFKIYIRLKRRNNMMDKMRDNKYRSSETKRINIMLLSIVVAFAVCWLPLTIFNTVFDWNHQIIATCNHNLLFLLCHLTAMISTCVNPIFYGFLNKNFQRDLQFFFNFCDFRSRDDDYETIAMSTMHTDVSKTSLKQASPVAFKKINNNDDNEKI
# NPY Y1 blocker: NPY-Y1 (human) receptor antagonism. P25929. HEK293-CNG Y1 cells, membrane potential fluorescence; NPY at EC95, then isoproterenol. inhibition, % at 3.6 µM. hit rate 1% among 200,000. AID 1040;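 active = inhibition above the campaign mean inhibition of all tested compounds plus 3 SD, cut at about 20% in these data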;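 also: 0% = DMSO wells given NPY plus isoproterenol and 100% = isoproterenol alone without NPY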
#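 Material: Y1- and CNG-channel-expressing HEK293 cells / Probe or stimulus: NPY 25 nM then isoproterenol 1 µM plus Ro 20-1724 25 µM / Doses: 3.6 µM single dose, DMSO 0.4% / Schedule: compound incubation 1 h at room temperature, readout 45 min post-stimulation / Signal: membrane potential fluorescence / Benchmarks: isoproterenol-only wells as full block versus NPY-plus-isoproterenol wells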
# NPY Y2 blocker: antagonists of human neuropeptide Y receptor Y2; hit rate 0.99% among 140,000; inhibition, % at 2.7 µM; NPY-Y2 expressing cells, antagonist mode; P49146; AID 793; in the data active = inhibition above about 17%;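 also: 0% = vehicle with agonist challenge and 100% = reference antagonist with challenge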
# NPY-Y1 antag ct: human NPY-Y1 antagonism in NPY-Y2 counter-screen; inhibition, % at 3.6 µM; hit rate 19% among 710; AID 1256; cell-based NPY-Y1 antagonism counterscreen; shares compounds with NPY Y2 blocker; in the data active = inhibition above about 20%;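 also: cells challenged with NPY then isoproterenol with cAMP sensed through a CNG channel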
# NPY-Y2 ant conf: confirmation of human neuropeptide Y receptor Y2 antagonists | shares compounds with NPY Y2 blocker | HEK293 NPY-Y2 CNG channel, membrane potential fluorescence | inhibition, % at 2.8 µM | hit rate 32% among 710 | AID 1257;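 active = mean inhibition of triplicate wells above the hit cutoff set in the primary screen, cut at about 17% in these data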;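 also: 0% = DMSO with NPY challenge and 100% = BIIE0246 high control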
# * = called active by the depositor; . = no result given.
SMILES,NPY-Y2 PAM-ag,NPY1 pot ag,NPY Y1 blocker,NPY Y2 blocker,NPY-Y1 antag ct,NPY-Y2 ant conf
Cc1[nH]c2ccccc2c1SCC(=O)O,5,-4,5,3,.,.
Cc1ccc(C)c(NS(=O)(=O)c2cc(C(=O)Nc3ccccc3-c3ccccc3)ccc2C)c1,-41,18,5,22*,0,117*
CN1C(=O)NC2(O)C(=O)c3ccccc3C12O (centres undefined),-7,-18,5,19*,-1,3
CCOC(=O)C1(CCOc2ccccc2)CCN(Cc2ccc3c(c2)OCCO3)CC1,-41,-20,21*,.,.,.
CCCOc1ccc(C2(C(=O)O)CCCC2)cc1,-2,1,7,44*,8,6
O=C(c1cc(-c2cccs2)on1)N1CCc2ccccc2C1,-6,-33,14,29*,17,17
N#Cc1nc(COc2ccc(Cl)cc2)oc1N1CCCCCC1,-19,-42,12,17*,19,18*
CCOC(=O)Cc1csc(SCC(=O)Nc2cccc(Cl)c2)n1,-5,-8,2,5,.,.
CCOC(=O)N1CCN(C(=O)CSCc2ccc(Br)cc2)CC1,16,6,9,.,.,.
Clc1ccccc1-c1nc2ccccc2c2nc3ccccc3n12,-4,-9,0,18*,17,13
OCCNc1ncnc2c1c(-c1ccccc1)c(-c1ccccc1)n2Cc1ccco1,-4,1,3,13,.,.
N#CCC(=O)Nc1ccc(C(=O)NCc2cccc(Cl)c2)cc1,-13,16,.,.,.,.
COc1ccc(C(=O)NC(=S)Nc2ccc(NC(=O)c3ccco3)cc2)cc1[N+](=O)[O-],10,8,2,19*,52*,88*
CN(CC(=O)NC1CCCc2ccccc21)S(=O)(=O)c1cccs1 (centres undefined),2,1,4,3,.,.
CCC(=O)Nc1nonc1-c1nc2ccccc2n1Cc1cccc2ccccc12,-57,-108,19,18*,26*,41*
CCOc1nc(SCCOc2ccc(C)cc2)nc(N(C)C)n1,-14,-48,12,11,.,.
O=c1[nH]cc(N(CCO)CCO)c(=O)[nH]1,-18,4,.,.,.,.
CCOC(=O)/C(=N\Nc1ccc(Cl)cc1)Sc1nnc(-c2ccc(OC)cc2)n1C,-2,-4,2,4,.,.
CCCC(O)(CCC)C(=O)NN(C(=O)OC)c1ccccc1,-19,-14,15,20*,8,11
CCCS(=O)(=O)N1CCCC(C(=O)NCC(OC)OC)C1 (centres undefined),-6,4,2,.,.,.
O=C1c2cccc([N+](=O)[O-])c2C(=O)N1c1ccccc1,-3,16,1,0,.,.
NCCCCCc1nnc(SCc2ccc(Cl)c(Cl)c2)o1,-19,-38,9,4,.,.
COC(=O)c1ccc(C2C(Oc3ccccc3)C(=O)N2CCc2ccc(F)cc2)cc1 (centres undefined),-20,21,19,24*,30*,14
CCCCCCCCCCC(=O)NNC(=O)c1c(O)c2ccccc2n(CC)c1=O,0,-13,0,.,.,.
Cc1nnc(SCc2ccc(F)cc2)n1NC/C=C/c1ccccc1,13,-9,-2,2,.,.
SMILES,NPY-Y2 PAM-ag,NPY1 pot ag,NPY Y1 blocker,NPY Y2 blocker,NPY-Y1 antag ct,NPY-Y2 ant conf
CCC(NC(=O)Nc1nnc(C(F)(F)F)s1)(C(F)(F)F)C(F)(F)F,25,-44,38*,25*,.,.
CC(C)(CO)NCC(O)COc1ccc2c(c1)CCC2 (centres undefined),88*,101*,-13,3,.,.
CCN(CC)c1ccc(NC(=O)COC(=O)CSc2ccc(Br)cc2C)cc1,-5,-20,5,6,.,.
N#CCOC(=O)c1c2c(nc3ccccc13)CCC2,6,12,-3,.,.,.
CCc1ccc(C(=O)CSc2nc(C)cc(=O)[nH]2)cc1,-18,-12,12,.,.,.
CCCCCSc1nnc(-c2ccccc2N)c(=O)[nH]1,-7,-11,7,19*,15,12
N#C/C(=C\c1cn(Cc2ccc(F)cc2)c2ccccc12)C(=O)NCc1ccco1,3,-14,0,18*,1,5
